# Screening data (PubChem)
# S100A4 inh HTS = S100A4-myosin IIA interaction inhibition. S100A4/TAMRA-MyoIIA peptide fluorescence polarization. hit rate 0.14% among 360,000. inhibition, % at 10.7 µM;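 active means mean inhibition of at least 70% across replicates, with every replicate also reaching that level; inconclusive means mean inhibition reaches 70% but some replicates fall short; inactive means mean inhibition below 70%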
# Target sequence (P26447 whole entry, looked up): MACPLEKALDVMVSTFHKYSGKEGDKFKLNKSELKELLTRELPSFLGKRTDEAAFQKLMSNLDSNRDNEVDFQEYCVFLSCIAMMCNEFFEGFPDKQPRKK
#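 Material: S100A4 monomer protein / Buffer or medium: 50 mM HEPES pH 7.2, 10 mM CaCl2, 100 mM KCl / Times: 5 min incubation before reading / Benchmarks: neutral control DMSO, positive control TFP / Reagent: labelled myosin peptide probe, 5 nM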
# INS-1E GSIS act = GLuc luminescence reporter in INS-1E cells, primary screen for activators of glucose-dependent secretion of insulin | INS-1E GLuc reporter insulin secretion, 2-3 h | activation, % at 16.6 µM | hit rate 0.61% among 370,000 | AID 743287;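 active means lowest replicate activation of at least 40%, so every replicate reaches that level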;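 further: 0% = median of neutral control wells and 100% = median of IBMX positive control wells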
# SIRT5 block = blocks human SIRT5 desuccinylation of peptide | inhibition, % at 15 µM | AID 652115 | Purified SirT5, succinyl-peptide AMC, trypsin-coupled fluorescence | hit rate 1.1% among 330,000; in the data active means inhibition above about 15%; inconclusive means no clear call, values can overlap the other calls
# ERp5 block = ERp5 (human) disulfide isomerase inhibition; Q15084; ERp5 insulin aggregation, absorbance 650 nm, 90 min; inhibition, % at 9.99 µM; hit rate 0.05% among 350,000; AID 651711;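 active means mean replicate inhibition above about 25%, with every replicate also reaching it, limit read from the data, passing the limit was not always enough; inconclusive means only one of those two criteria met; inactive means neither criterion met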
# Target sequence (Q15084 whole entry, looked up): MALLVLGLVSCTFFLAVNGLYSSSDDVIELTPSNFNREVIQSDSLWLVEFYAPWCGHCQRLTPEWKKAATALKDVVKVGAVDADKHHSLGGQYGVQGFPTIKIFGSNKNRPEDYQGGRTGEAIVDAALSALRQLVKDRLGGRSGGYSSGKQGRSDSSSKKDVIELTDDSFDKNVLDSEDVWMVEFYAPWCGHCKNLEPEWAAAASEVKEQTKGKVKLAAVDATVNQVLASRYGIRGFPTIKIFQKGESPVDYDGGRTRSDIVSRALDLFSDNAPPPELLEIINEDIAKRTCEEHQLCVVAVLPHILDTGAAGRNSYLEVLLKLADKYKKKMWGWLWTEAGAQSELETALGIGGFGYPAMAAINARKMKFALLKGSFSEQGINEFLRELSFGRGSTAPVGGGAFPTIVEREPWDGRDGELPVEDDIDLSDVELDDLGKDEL
# PDI turbidity = blocks human protein disulfide isomerase activity; PDI insulin aggregation turbidity, A650, 90 min; inhibition, % at 10 µM; P07237; hit rate 0.052% among 350,000; AID 588391;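 active means mean inhibition across replicates of 30% or more, whatever share of single replicates reach that level; inconclusive means mean inhibition below 30% while every single replicate reaches 30%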
# * hit, by the source's call; ? = inconclusive; nt = not tested or not shown; ! = not active in a repeat. Sampled rows, rich in hits. Any-hit rate of the full collection: about 1.5%.
SMILES,S100A4 inh HTS,INS-1E GSIS act,SIRT5 block,ERp5 block,PDI turbidity
Cc1ccc(CNC(=O)Nc2ccc(F)cc2)n1C,0.3,-2.5,0.5,3.7,0.0
CCCC(=O)N1CCC2(CC1)CN(C(=O)COC)[C@H](CO)c1c2c2ccc(OC)cc2n1C,4.4,-4.3,1.3,-0.3,nt
C[C@@H]1CN([C@H](C)CO)C(=O)c2cc(NS(=O)(=O)c3ccc(Cl)cc3)ccc2O[C@@H](C)CCCCO[C@H]1CN(C)S(=O)(=O)c1ccccc1,-55.9,-7.7,18.6*,0.7,nt
O=C(NCC[C@@H]1CC[C@H](NC(=O)c2ccccc2F)[C@H](CO)O1)c1ccc2c(c1)OCO2,11.3,16.1,4.4,0.6,nt
CCOC(=O)N1CCN(C(=O)c2cc3cc(C)ccc3[nH]2)CC1,1.2,-0.5,2.1,2.9,-1.6
COc1ccc2c3c(n(C)c2c1)[C@@H](CO)N(Cc1ccccc1)CC31CN(C)C1,2.6,9.5,-3.7,4.6,nt
CCCSc1ccc([C@@H]2[C@@H]3C(=O)N(CC)C(=O)[C@@H]3[C@]3(C(=O)OC)CCCCN23)cc1,-2.5,-13.2,nt,3.4,-1.2
COc1ccc(CC(=O)c2ccc(OC)c(OC)c2)cc1,4.1,71.4*,3.5,-0.1,-0.8
C[C@H](CO)N1C[C@H](C)[C@H](CN(C)C(=O)C2CCC2)Oc2cc(Br)ccc2S1(=O)=O,nt,0.6,nt,nt,nt
Cn1c(=O)n(Cc2ccccc2Br)c2ccccc21,-5.2,50.3*,-5.2,4.4,1.5
C[C@@H]1CN([C@H](C)CO)C(=O)Cc2cc(NS(=O)(=O)c3ccc(F)cc3)ccc2O[C@H]1CN(C)Cc1ccc(C(F)(F)F)cc1,-3.5,-16.1,22.9*,-2.9,nt
COCC(=O)N(C)C[C@H]1Oc2ncc(Br)cc2C(=O)N([C@@H](C)CO)C[C@H]1C,3.2,0.4,16.7*!,-11.7,-0.3
C[C@H](CO)N1C[C@H](C)[C@@H](CN(C)S(=O)(=O)c2cn(C)cn2)Oc2ccc(NC(=O)C3CC3)cc2CC1=O,0.6,0.3,16.4*,3.4,nt
O=S(=O)(c1cc(F)ccc1F)N1CCN(c2ncccn2)CC1,-6.1,-1.3,-4.8,-1.9,34.1*
C[C@@H]1CCCCO[C@@H](CN(C)S(=O)(=O)c2ccc(Cl)cc2)[C@@H](C)CN([C@@H](C)CO)C(=O)c2cc(NS(=O)(=O)c3ccccc3)ccc2O1,-22.8,-2.0,13.1,17.2,nt
CN(C)CCCNC(=O)C[C@@H]1CC[C@H]2[C@@H](COC[C@H](O)CN2CC2CCCCC2)O1,1.2,13.3,6.0,1.8,nt
C[C@@H]1CCCCO[C@H](CN(C)Cc2ccc(C(=O)O)cc2)[C@@H](C)CN([C@@H](C)CO)C(=O)c2cc(NC(=O)NC3CCCCC3)ccc2O1,0.1,3.9,-3.7,-9.7,nt
COc1ccc(CN(C)C(=O)Cc2ccc(OC)c(S(=O)(=O)N3CCOCC3)c2)cc1OC,-4.6,26.5,6.1,4.7,1.3
CCCCn1nnc(NC(=S)NC(=O)c2cccs2)n1,-2.8,-2.4,21.3*,4.6,2.5
Cn1cccc1C(=O)c1cccc([N+](=O)[O-])c1,-1.1,30.7,17.2*,?,-2.1
CCOC(=O)C(NC(C)=O)(Nc1ccc(S(=O)(=O)Nc2nccs2)cc1)C(F)(F)F (stereo not drawn),nt,nt,nt,nt,2.5
O=C(NCCN1CCN(C(=O)c2ccccc2Cl)CC1)C(=O)NCc1ccccc1,-0.8,159.8*,-1.3,2.2,13.3
Cc1cc(-n2c(SCC(=O)Nc3ccc(F)c(F)c3)nc3n[nH]c(C)c3c2=N)ccc1Cl,9.1,250.1*,-5.0,2.2,-3.0
COc1cccc(CN2[C@H](CO)[C@H](c3ccccc3)C23CN(Cc2ccccc2OC)C3)c1,nt,-3.6,nt,nt,nt
CCCCOc1ccc(S(=O)(=O)NNC(=O)c2cc3ccccc3o2)cc1,1.5,-43.1,30.6*,0.0,2.5
SMILES,S100A4 inh HTS,INS-1E GSIS act,SIRT5 block,ERp5 block,PDI turbidity
O=C(NC1CCCCC1)N1CC(=O)N2[C@H](CO)[C@@H](c3ccc(-c4cccc(F)c4)cc3)[C@@H]2C1,1.3,-26.1,6.8,-0.9,nt
O=C(c1cnccn1)N1CC(=O)N2[C@H](CO)[C@@H](c3ccc(C4=CCCCC4)cc3)[C@@H]2C1,-20.7,-7.2,28.4*,-4.1,nt
C[C@]12c3[nH]c4ccccc4c3CCN1C(=O)C(CC(=O)NCc1cccc(C(F)(F)F)c1)C[C@@H]2C(=O)N1CCOCC1 (stereo partly drawn),3.1,-16.4,1.6,1.3,3.3
CCC(=O)N1CC2(C1)[C@H](c1ccccc1)[C@H](CO)N2Cc1ccccc1OC,-3.1,-5.9,22.7*,-0.9,nt
CCCCN(CC)CCCNC(=O)CC1Oc2ccccc2NC1=O (stereo not drawn),1.5,2.1,17.1*,5.5,2.9
CC(C)NC(=O)N(C)C[C@H]1Oc2ncccc2C(=O)N(C)C[C@H]1C,nt,13.3,nt,nt,nt
C[C@@H]1CN([C@@H](C)CO)C(=O)c2cc(NS(=O)(=O)c3ccccc3)ccc2O[C@@H]1CN(C)C,2.8,12.4,-1.0,-0.7,nt
Cc1ccc(NC(=O)Nc2ccc3c(c2)C(=O)N(C)[C@H]2CC[C@H](CC(=O)O)O[C@H]2CO3)cc1,0.0,16.3,-0.4,4.5,nt
CCOC(=O)c1cc2ccc3ccccc3c2oc1=O,0.7,nt,23.7*,0.3,11.3
Cc1oc2ccc(NS(=O)(=O)c3ccccc3)cc2c1C(=O)Nc1ccccc1,-4.5,-26.2,20.7*,2.5,8.2
COCC(=O)N1[C@H](CO)[C@@H](c2ccccc2)[C@H]1CNC(=O)c1ccccn1,1.8,5.0,6.6,5.6,nt
CC(/C=C/c1ccco1)=N/NC(=O)CNc1ccccc1C,-7.2,-8.3,-0.7,-4.3,-1.3
CCN(CC)c1ccc(N=Cc2ccc([N+](=O)[O-])o2)cc1,-3.9,nt,15.4*,0.1,11.9
Cc1noc(C)c1NC(=O)Nc1cccc2c1O[C@H](CN(C)Cc1ccc(C(=O)Nc3ccccc3N)cc1)[C@@H](C)CN([C@@H](C)CO)C2=O,-2.3,23.5,22.2*,-0.9,nt
COc1ccc(OCC(=O)NNC(=O)Cn2c(=O)cnc3ccccc32)cc1,15.6,76.0*,-0.3,-5.2,6.3
C[C@H]1CN([C@@H](C)CO)C(=O)c2cccc(NC(=O)Nc3cccc4ccccc34)c2O[C@H]1CN(C)Cc1ccc(Oc2ccccc2)cc1,7.1,-27.4,9.2,-1.0,nt
Cc1cccc(Nc2ncnc3onc(-c4cccc(Cl)c4)c23)c1C,0.3,9.4,-5.7,5.8,-1.6
C[C@@H]1CCCCO[C@@H](CN(C)C(=O)Nc2ccc(C(F)(F)F)cc2)[C@H](C)CN([C@@H](C)CO)C(=O)c2cc(NC(=O)CCC(F)(F)F)ccc2O1,-5.8,7.1,0.2,-4.7,nt
C[C@@H]1CN([C@H](C)CO)S(=O)(=O)c2ccc(/C=C/c3ccccc3)cc2O[C@H]1CN(C)Cc1ccccc1,53.8,4.1,23.3*,5.7,nt
COc1ccc(Nc2c(-c3ccc(C)cc3)nc3cnccn23)cc1,-1.5,-2.0,18.0*,-5.0,2.5
